# Screening data as filed in PubChem BioAssay.
# Rows were chosen to be rich in hits. Some 1.4% of all compounds tested hit in one or more screens of this group.
# Env fusion inh = blocks HIV Env-driven cell-cell fusion; HeLa-JRFL Env/CEM21 cell fusion, luciferase; inhibition, % at 12.3 µM; 1.1% of 360,000 active; AID 651610;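 active = mean replicate inhibition score of at least 50 and every replicate individually at or above 50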;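 also: 0% = plate neutral controls and 100% = maraviroc near 300 nM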
# ERp5 inh = blocks human ERp5 reductase activity on insulin | Q15084 | ERp5 insulin aggregation, absorbance 650 nm, 90 min | inhibition, % at 9.99 µM | 0.05% of 350,000 active | AID 651711;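 active = mean replicate inhibition above about 25%, with every replicate also reaching it, limit read from the data, passing the limit was not always enough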
# Target sequence (Q15084 whole entry, looked up): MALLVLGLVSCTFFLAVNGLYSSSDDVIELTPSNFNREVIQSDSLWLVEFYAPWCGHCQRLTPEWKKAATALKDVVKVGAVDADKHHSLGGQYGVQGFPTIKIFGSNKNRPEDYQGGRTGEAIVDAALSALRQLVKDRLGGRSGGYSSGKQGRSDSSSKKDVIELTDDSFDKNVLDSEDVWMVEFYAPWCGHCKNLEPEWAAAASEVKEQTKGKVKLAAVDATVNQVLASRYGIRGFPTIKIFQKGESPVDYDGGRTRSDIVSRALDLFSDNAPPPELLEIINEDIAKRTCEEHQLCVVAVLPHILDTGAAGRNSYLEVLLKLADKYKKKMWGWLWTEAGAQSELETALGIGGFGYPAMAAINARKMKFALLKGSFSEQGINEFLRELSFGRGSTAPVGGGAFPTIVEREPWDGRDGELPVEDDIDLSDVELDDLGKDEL
# FN deposition inh = fibronectin deposition inhibition; AH1F fibroblasts, Alexa488-fibronectin deposition fluorescence, overnight; inhibition, % at 12.6 µM; 0.086% of 350,000 active; AID 743247;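 active = mean inhibition across replicates of 30% or more, regardless of how many single replicates reach that level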;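 also: positive control wells lacked labelled fibronectin entirely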
#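 test system = AH1F fibroblasts assembling fluorescent fibronectin matrix | quantity = 10000 AH1F cells per well | buffer or medium = DMEM plus 2% serum, read in PBS | doses = single dose, pinned | incubation = 1 h cell attachment, overnight exposure to compound and label | detection = fluorescence at 485 nm excitation, 525 nm emission | read-out basis = inhibition from reduced deposited-fibronectin fluorescence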
# GSIS activator = GLuc luminescence reporter in INS-1E cells, primary screen for activators of glucose-dependent secretion of insulin. INS-1E GLuc reporter insulin secretion, 2-3 h. 0.61% of 370,000 active. activation, % at 16.6 µM. AID 743287;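 active = lowest replicate activation of at least 40%, so every replicate reaches that level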;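 also: 0% = median of neutral control wells and 100% = median of IBMX positive control wells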
# PDI inh = blocks human protein disulfide isomerase activity; inhibition, % at 10 µM; AID 588391; P07237; 0.052% of 350,000 active; PDI insulin aggregation turbidity, A650, 90 min;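 active = mean inhibition across replicates of 30% or more, whatever share of single replicates reach that level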
# * hit, by the source's call; u = inconclusive; x = not tested or not shown; + = active, no number; ! = not confirmed by another sample; [ ] = another dose, or the depositor's remark.
SMILES,Env fusion inh,ERp5 inh,FN deposition inh,GSIS activator,PDI inh
O=C(CSc1nc2ccc([N+](=O)[O-])cc2[nH]1)NC1CCCCCC1,116*,x,x,-27,1
O=C(N[C@H]1CC[C@@H](CCNC(=O)C2CCCC2)O[C@H]1CO)c1ccccn1,6[16.7 µM],6,8,-7,x
CCOc1ccc2nc(NC(=O)CN3CCC(n4nnc5cc(C(F)(F)F)ccc54)CC3)sc2c1,50*,x,9,x,-4
CC(C)CC#Cc1ccc2c(c1)O[C@@H](CN(C)C(=O)c1ccccn1)[C@@H](C)CN([C@@H](C)CO)S2(=O)=O,0[16.7 µM],45*,x,-8,x
Cn1c(=O)c2c(nc(Br)n2Cc2ccc3ccccc3c2)n(C)c1=O,58*,x,-3,x,0
N=C1/C(=C/c2cccn2-c2ccc([N+](=O)[O-])cc2)C(=O)N=C2SC=CN12,x,3,2,12,0
COc1ccc(CNC(=O)CN2C(=O)NC3(CCCCCC3)C2=O)cc1,-33,-8,6,62*,-7
CN1C(=O)c2cc(NC(=O)Cc3ccccc3)ccc2OC[C@@H]2O[C@H](CC(=O)NC3CCC3)CC[C@H]21,x,3,7,-4,x
Cc1cccc(OCC(=O)NNC(=O)Cn2c(=O)cnc3ccccc32)c1,-1,-5,-2,9,1
Cc1ccc(-c2ccc(C3[C@H]4CNC[C@@H]3N4S(=O)(=O)c3cccc(C)c3)cc2)cc1 (stereo not given in full),x,-5,-3,-4,x
CCOc1cc(/C=N/NC(=O)CSc2cccc3cccnc23)ccc1O,-1,0,5,66*,-4
CCCCOc1ccc(C(=O)OCC(=O)Nc2cc(C)on2)cc1,10,7,x,2,-5
O=C(Nc1ccc(NC(=O)c2cccs2)cc1)c1ccc(Br)o1,x,x,x,45*,-5
CCN1CC(=O)N2[C@@H](CO)[C@@H](c3ccc(Br)cc3)[C@@H]2C1,x,9,-3,9,x
O=C(C[C@@H]1C[C@H]2c3cc(NC(=O)C4CCOCC4)ccc3O[C@H]2[C@H](CO)O1)NCc1ccccc1F,87*[16.7 µM],3,2,-9,x
CCCn1c(SCC(=O)N2c3ccccc3Sc3ccccc32)nc2c1c(=O)n(C)c(=O)n2C,30,x,+,x,3
CO[C@H]1CN(C)C(=O)c2cc(NC(=O)Nc3ccccc3)ccc2OC[C@H](C)N(C(C)=O)C[C@@H]1C,11[16.7 µM],-3,-5,-9,x
O=c1cc(Cl)[nH]c(=O)n1CCNc1ncc(C(F)(F)F)cc1Cl,x,x,x,3,-1
COc1ccc(-c2cnnn2-c2ccc(N)cc2)cc1OC,-15,x,5,53*,-4
CCC(=O)Nc1ccc2c(c1)C(=O)N(C)C[C@@H](OC)[C@H](C)CN(Cc1ccccc1)[C@@H](C)CO2,4[16.7 µM],-3,0,-8,x
Cc1ccc(S(=O)(=O)N(C)c2ccc(C(=O)N3CCN(Cc4ccc5c(c4)OCO5)CC3)cc2)cc1,83*,x,x,-31,-1
COc1ccc2c3c([nH]c2c1)[C@H](CO)N(C(=O)C1CCOCC1)CC31CCN(Cc2nccs2)CC1,x,84*,-11,16,x
COc1ccc(C2c3ccc(O)cc3Oc3ncn4nc(-c5cccnc5)nc4c32)cc1OC (stereo not given),18,11,-8,22,41*
COc1ccc(S(=O)(=O)N(C)c2ccc(C(=O)N3CCCC3)cc2)cc1OC,25,1,9,43*,-3
Cc1ccc(S(=O)(=O)N2C[C@H]3[C@H]4C(=O)N(c5ccccc5)C(=O)[C@H]4CC(=O)[C@H]3[C@@H]2c2ccc(Cl)cc2)cc1,x,-11,4,x,x
SMILES,Env fusion inh,ERp5 inh,FN deposition inh,GSIS activator,PDI inh
O=C(Cc1ccccc1)Nc1cccc(S(=O)(=O)N2CCCCCC2)c1,x,x,4,-3,-2
O=C(CSc1nc(=O)n2ccccc2n1)Nc1cccc2ccccc12,u,-2,-4,-3,-1
Cc1noc(C)c1S(=O)(=O)N(C)C[C@@H]1OCCCC[C@H](C)Oc2ccc(NC(=O)CCCN(C)C)cc2C(=O)N([C@H](C)CO)C[C@H]1C,x,9,x,3,x
C[C@H]1CCCCO[C@@H](CN(C)Cc2ccc(C(F)(F)F)cc2)[C@@H](C)CN([C@@H](C)CO)C(=O)c2cc(NC(=O)Nc3ccc(F)cc3)ccc2O1,87*[16.7 µM],3,0,1,x
C[C@H]1CN([C@@H](C)CO)C(=O)c2cccc(NC(=O)CCCCCC(=O)Nc3ccccc3N)c2O[C@H]1CN(C)S(=O)(=O)c1ccc(Cl)cc1,21[16.7 µM],1,-16,-28,x
CC(C)C[C@H]1CN([C@@H](Cc2ccc(O)cc2)CN2CCC[C@@H]2CN2C(=S)NC[C@@H]2Cc2ccccc2)C(=S)N1CC1CCCCCC1,14,0,-4,-8,x
COc1ccccc1/C=C/C1(C(=O)NC2CCCC2)CC(=O)N1c1ccc(F)cc1 (stereo not given),131*,x,x,-14,7
COc1ccc(CNC(=O)COC(=O)c2cncc(Br)c2)cc1,-6,1,-4,12,1
COC(=O)c1ccc2nc(NC(=O)CSCC(=O)OCC(=O)c3ccccc3)sc2c1,15,2,6,-12,-2
COc1ccc(S(=O)(=O)Nc2ccc3c(c2)CC(=O)N([C@H](C)CO)C[C@@H](C)[C@@H](CN(C)S(C)(=O)=O)O3)cc1,-26[16.7 µM],2,7,23,x
Clc1ccc(CN(CC2CCCO2)C(c2cccs2)c2nnnn2C2CCCC2)cc1 (stereo not given),117*,x,8,27,0
O=C(c1cc([N+](=O)[O-])ccc1N1CCOCC1)N1CCN(c2ccccc2)CC1,-106,-1,0,-12,5
CSc1nnc(C)c(=O)n1COC(=O)c1ccc([N+](=O)[O-])cc1,13,6,31*,24,-3
Cc1ccc2c(c1)-c1c(ssc1=S)C(C)(C)N2C(=O)c1ccco1,57*,x,0,x,2
Cc1c(C(=O)OCC(=O)Nc2ccc(S(N)(=O)=O)cc2)oc2c1ccc1ccccc12,-79,1,x,4,5
Cc1ccc(-c2nnc(N3CCN(C(=O)CN4C(=O)c5ccccc5C4=O)CC3)c3ccccc23)cc1,-2,x,-4,53*,0
C[C@@H]1CN([C@H](C)CO)C(=O)c2cc(NS(=O)(=O)c3cccs3)ccc2O[C@@H](C)CCCCO[C@@H]1CN(C)Cc1ccc(C(F)(F)F)cc1,15[16.7 µM],8,x,-14,x
COc1ccc(/C=C/c2ccc3cccc(O)c3n2)c(OC)c1OC,-356,2,35*,-4,-2
CCOC(=O)c1c(CSc2ccsc2)n(C)c2cc(Br)c(O)c(CN(C)C)c12,87*,10,-7,-35,-13
CCCCCc1ccc(OCCOCCn2c[n+](C)c3ccccc32)c(CCCCC)c1,x,x,x,x,6
CCNC(=O)C[C@H]1CC[C@@H]2[C@@H](COc3ccc(NC(=O)Cc4cccs4)cc3C(=O)N2C)O1,65*[16.7 µM],-3,-4,-4,x
Cc1cc(C)n(-c2ncnc3sc4c(c23)CCCC4)n1,x,0,x,48,-17
COc1cccc(CN2C[C@@H]3N[C@H](C2)C3c2ccc(-c3ccccc3OC)cc2)c1 (stereo not given in full),x,1,-2,82*!,x
